Here are results for twelve compounds from ChEMBL document CHEMBL1140319, “The taming of capsaicin. Reversal of the vanilloid activity of N-acylvanillamines by aromatic iodination” (J Med Chem, 2005).

As usually defined, the IC50 is the concentration needed to halve the response being measured.

A value given as a limit tells only on which side of the number the result lay.

T1 sequence (Q8NER1 whole entry): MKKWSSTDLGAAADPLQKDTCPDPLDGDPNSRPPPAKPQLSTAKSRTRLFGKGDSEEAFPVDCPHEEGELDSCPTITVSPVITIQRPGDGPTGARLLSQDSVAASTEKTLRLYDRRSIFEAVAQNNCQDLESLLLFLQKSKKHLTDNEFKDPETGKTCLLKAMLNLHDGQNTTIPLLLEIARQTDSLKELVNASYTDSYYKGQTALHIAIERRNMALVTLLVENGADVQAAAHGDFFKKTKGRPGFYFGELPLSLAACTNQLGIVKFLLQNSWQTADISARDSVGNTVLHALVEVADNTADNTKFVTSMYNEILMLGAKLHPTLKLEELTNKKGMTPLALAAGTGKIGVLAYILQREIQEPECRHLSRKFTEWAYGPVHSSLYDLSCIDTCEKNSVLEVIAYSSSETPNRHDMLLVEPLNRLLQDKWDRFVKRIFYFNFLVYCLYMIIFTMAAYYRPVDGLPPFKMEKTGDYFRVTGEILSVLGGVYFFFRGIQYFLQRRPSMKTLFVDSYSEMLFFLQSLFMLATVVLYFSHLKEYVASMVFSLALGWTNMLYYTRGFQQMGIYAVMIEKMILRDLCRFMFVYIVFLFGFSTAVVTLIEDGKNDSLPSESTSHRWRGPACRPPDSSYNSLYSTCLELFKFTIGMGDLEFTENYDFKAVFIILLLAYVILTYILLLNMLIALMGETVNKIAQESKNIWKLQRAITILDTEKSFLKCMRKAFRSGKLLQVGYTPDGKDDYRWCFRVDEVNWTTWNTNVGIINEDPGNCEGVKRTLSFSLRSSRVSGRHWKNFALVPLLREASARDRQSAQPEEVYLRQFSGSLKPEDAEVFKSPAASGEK

One assay has as its target T1, Transient receptor potential cation channel subfamily V member 1 (Homo sapiens, UniProt Q8NER1). The experiment in a line: Inhibition of 100 nM capsaicin effect on intracellular [Ca2+] concentration in HEK293 cells expressing human TRPV1; (weak agonist activity). The assay is classed as functional, cell-based. The method in brief: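 HEK293 cells stably overexpressing human TRPV1, grown in MEM with nonessential amino acids, 10% FCS and 0.2 mM glutamine. Plated on poly-L-lysine one day before use. Loaded 2 h at 25 °C with 4 μM Fluo-3 AM plus 0.04% Pluronic, then trypsinized into Tyrode pH 7.4 in a stirred cuvette. Compounds added 10 min before 100 nM capsaicin. Fluorescence read at 25 °C (ex 488/em 540 nm). IC50 from half-maximal inhibition.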
Turning to `CCCCCCCCC(=O)NCc1cc(OC)c(O)c(-c2cc(CNC(=O)CCCCCCCC)cc(OC)c2O)c1`, the concentration for half-maximal inhibition (IC50) is more than 20000 nM.

Another assay concerns the target T1, Transient receptor potential cation channel subfamily V member 1. The experiment in a line: Inhibition of 100 nM capsaicin effect on intracellular [Ca2+] concentration in HEK293 cells expressing human TRPV1. The assay is classed as cell-based. In short, it runs like this:
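HEK293 cells stably overexpressing human TRPV1, grown in MEM with nonessential amino acids, 10% FCS and 0.2 mM glutamine. Plated on poly-L-lysine one day before use. Loaded 2 h at 25 °C with 4 μM Fluo-3 AM plus 0.04% Pluronic, then trypsinized into Tyrode pH 7.4 in a stirred cuvette. Compounds added 10 min before 100 nM capsaicin. IC50 from half-maximal inhibition.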
Compound `CCCCCCCCC(=O)NCc1ccc(O)c(OC)c1NC(C)=O` yielded a half-inhibitory concentration (IC50) of 9540 nM.
In the case of `Oc1cc2c(cc1O)CN(C(=S)NCCc1ccc(Cl)cc1)CCC2` [CAPSAZEPINE], 56.2 nM corresponded to half-maximal inhibition (IC50).
`CCCCCCCCC(=O)NCc1cc(Cl)c(O)c(OC)c1` came in with an IC50 of 631 nM.
On the same count and under the same terms, the figure for `CCCCCCCCC(=O)NCc1cc(OC)c(O)cc1Cl` is 50.3 nM.
In turn, `CCCCCCCCC(=O)NCc1cc(OC)c(O)cc1Br` gave an IC50 of 16.1 nM.
For the compound `CCCCCCCCC(=O)NCc1cc(I)c(O)c(OC)c1`, it took 126 nM to reach half-maximal inhibition (IC50).
`CCCCCCCCC(=O)NCc1ccc(O)c(OC)c1[N+](=O)[O-]` came in with a 50% inhibitory concentration (IC50) of 11000 nM.
In turn, `CCCCC/C=C/C/C=C/C/C=C/C/C=C/CCCC=O` registered an IC50 of 51 nM.
`C=C(C)[C@]12C[C@@H](C)[C@@]3(OCc4ccccc4)[C@@H](C=C(COC(=O)Cc4cc(I)c(O)c(OC)c4)C[C@]4(O)C(=O)C(C)=C[C@@H]34)[C@H]1OCO2` returned a half-inhibitory concentration (IC50) of 0.4 nM.
`CCCCCCCCC(=O)NCc1cc(OC)c(O)cc1I` gave an IC50 of 10 nM.
The same measure, in the same setting: the figure for `CCCCCCCCC(=O)NCc1cc(Br)c(O)c(OC)c1` is 252 nM.
